pKd: −log10 of the molar value. Active and inactive are the calls of the source. No cut-off for these calls is given here.
How the values were obtained:
VSMC [1] = experiment: Downregulation of Fst gene expression in human VSMC cells pretreated with compound at 250 to 500 nM followed by AngII addition measured by RT-qPCR analysis; format: functional, cell-based; conditions: dose 250-500 nM
Rattus norvegicus [2] = organism: Rattus norvegicus; experiment: Downregulation of Foxp1 gene expression in rat aorta pretreated with compound at 500 nM followed by AngII addition measured by ChIP assay; format: functional, tissue-based
VSMC [3] = experiment: Downregulation of Flt gene expression in human VSMC cells pretreated with compound at 250 to 500 nM followed by AngII addition measured by RT-qPCR analysis; format: functional, cell-based; conditions: dose 250-500 nM
Rattus norvegicus [4] = organism: Rattus norvegicus; experiment: Downregulation of ESM1 gene expression in rat aorta pretreated with compound at 500 nM followed by AngII addition measured by ChIP assay; format: functional, tissue-based
VSMC [5] = experiment: Downregulation of Fgf2 gene expression in human VSMC cells pretreated with compound at 250 to 500 nM followed by AngII addition measured by RT-qPCR analysis; format: functional, cell-based; conditions: dose 250-500 nM
VSMC [6] = experiment: Downregulation of ESM1 gene expression in human VSMC cells pretreated with compound at 250 to 500 nM followed by AngII addition measured by RT-qPCR analysis; format: functional, cell-based; conditions: dose 250-500 nM
Rattus norvegicus [7] = organism: Rattus norvegicus; experiment: Downregulation of Tgif1 gene expression in rat aorta pretreated with compound at 500 nM followed by AngII addition measured by ChIP assay; format: functional, tissue-based
VSMC [8] = experiment: Downregulation of Egr2 gene expression in human VSMC cells pretreated with compound at 250 to 500 nM followed by AngII addition measured by RT-qPCR analysis; format: functional, cell-based; conditions: dose 250-500 nM
VSMC [9] = experiment: Downregulation of Tgif1 gene expression in human VSMC cells pretreated with compound at 250 to 500 nM followed by AngII addition measured by RT-qPCR analysis; format: functional, cell-based; conditions: dose 250-500 nM
VSMC [10] = experiment: Downregulation of Foxp1 gene expression in human VSMC cells pretreated with compound at 250 to 500 nM followed by AngII addition measured by RT-qPCR analysis; format: functional, cell-based; conditions: dose 250-500 nM
Mus musculus [11] = experiment: Antihypersensitivity in 1 ug/kg/min AngII infused C57BL/6 mouse assessed as reduction in inflammation at 50 mg/kg, ip for 4 weeks by F4/80 staining analysis; format: functional, organism-based
Outline: (§1)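 Male C57BL/6 mice with subcutaneous osmotic minipumps delivering AngII (1.0 μg kg−1 min−1, 28 days); from 2 days post-implantation, 50 mg kg−1 ip once daily (vehicle DMSO). Aortas formalin-fixed, paraffin 5 µm sections. H&E sections quantified for wall thickness; F4/80 IHC (DAB) quantified as reciprocal brown intensity excluding adventitia. Mean + SEM, one-way ANOVA with Tukey.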

[12] = Binding affinity of BRD2 (unknown origin) assessed as dissociation constant; design: species or system Homo sapiens
Mus musculus [13] = experiment: Antihypersensitivity in 1 ug/kg/min AngII infused C57BL/6 mouse assessed as reduction in systolic blood pressure at 50 mg/kg, ip for 4 weeks; format: functional, organism-based
Outline: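 Male C57BL/6 mice infused with AngII via subcutaneous osmotic minipump (1.0 μg kg−1 min−1, 28 days); 50 mg kg−1 ip once daily starting 2 days post-implantation, vehicle DMSO. Systolic pressure by tail cuff during week 4. n = 7–8 mice/group, mean + SEM, one-way ANOVA with Tukey.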

VSMC [14] = experiment: Downregulation of Spry2 gene expression in human VSMC cells pretreated with compound at 250 to 500 nM followed by AngII addition measured by RT-qPCR analysis; format: functional, cell-based; conditions: dose 250-500 nM
Rattus norvegicus [15] = organism: Rattus norvegicus; experiment: Downregulation of Spry2 gene expression in rat aorta pretreated with compound at 500 nM followed by AngII addition measured by ChIP assay; format: functional, tissue-based
Rattus norvegicus [16] = organism: Rattus norvegicus; experiment: Downregulation of fst gene expression in rat aorta pretreated with compound at 500 nM followed by AngII addition measured by ChIP assay; format: functional, tissue-based
Mus musculus [17] = experiment: Antihypersensitivity in 1 ug/kg/min AngII infused C57BL/6 mouse assessed as reduction in medial hypertrophy at 50 mg/kg, ip for 4 weeks by F4/80 staining analysis; format: functional, organism-based; outline: as §1
Rattus norvegicus [18] = organism: Rattus norvegicus; experiment: Downregulation of Fgf2 gene expression in rat aorta pretreated with compound at 500 nM followed by AngII addition measured by ChIP assay; format: functional, tissue-based

## Cc1sc2c(c1C)C(c1ccc(Cl)cc1)=N[C@@H](CC(=O)OC(C)(C)C)c1nnc(C)n1-2
VSMC [1]
  Activity: Active
Rattus norvegicus [2]
  Activity: Active
VSMC [3]
  Activity: Active
Rattus norvegicus [4]
  Activity: Active
VSMC [5]
  Activity: Active
VSMC [6]
  Activity: Active
Rattus norvegicus [7]
  Activity: Active
VSMC [8]
  Activity: Active
VSMC [9]
  Activity: Active
VSMC [10]
  Activity: Active
Mus musculus [11]
  Activity: Active
[12]
  pKd: ~6.89
Mus musculus [13]
  Activity: Active
VSMC [14]
  Activity: Active
Rattus norvegicus [15]
  Activity: Active
Rattus norvegicus [16]
  Activity: Active
Mus musculus [17]
  Activity: Active
Rattus norvegicus [18]
  Activity: Active
